Experimental findings from publication PMC5086809 (European journal of pharmacology, 2013) are described below.

The target in the experiment is T1, human GPR119 receptor (G protein-coupled receptor 119) (Homo sapiens, UniProt Q8TDV5).
T1 sequence (Q8TDV5 1-335): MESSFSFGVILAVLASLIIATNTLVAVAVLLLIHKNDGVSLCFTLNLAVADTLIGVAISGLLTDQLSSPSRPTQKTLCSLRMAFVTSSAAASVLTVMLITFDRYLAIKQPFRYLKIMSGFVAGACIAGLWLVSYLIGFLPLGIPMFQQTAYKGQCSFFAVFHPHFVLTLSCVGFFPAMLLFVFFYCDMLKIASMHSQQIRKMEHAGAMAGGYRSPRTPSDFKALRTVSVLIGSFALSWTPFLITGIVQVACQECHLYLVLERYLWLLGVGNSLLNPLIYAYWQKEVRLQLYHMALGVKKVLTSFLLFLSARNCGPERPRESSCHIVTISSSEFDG
Description: HTRF cAMP accumulation assay, stable HEK293 cells. Type of experiment: cell-based. The essentials: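 HEK293 cells stably transfected with human GPR119, selected in 800 µg/ml geneticin and kept in 400 µg/ml G418. Test compound in DMEM with 2.5% fatty acid-free BSA, 30 min at room temperature. HTRF read (d2-cAMP plus Eu-cryptate anti-cAMP, 2 h, ex 337/em 665 and 620 nm). cAMP taken from a standard curve; EC50 from a sigmoidal fit; five independent experiments.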

SMILES strings stand for the structures.

The EC50 is the concentration giving half of the maximal effect. A higher EC50 goes with weaker potency. On to `CC(C)c1noc(C2CCN(c3ncnc(Nc4ccc(S(C)(=O)=O)cc4F)c3[N+](=O)[O-])CC2)n1` [AR231453], for which the EC50 turned out to be 0.011 µM.
Then `CCCCC/C=C\C/C=C\C/C=C\CCCCCCC(=O)NCCO` [Dihomo-γ-linolenoyl ethanolamide], with 25.6 µM; and `CC/C=C\C/C=C\C/C=C\C/C=C\C/C=C\C/C=C\CCC(=O)NCCO` [Docosahexaenoyl ethanolamide], with 63.8 µM.
Then `CCCCC/C=C\C/C=C\C/C=C\C/C=C\CCCCCC(=O)NCCO` [Docosatetra-7Z,10Z,13Z,16Z-enoyl ethanolamide], with 40.2 µM; and `CC/C=C\C/C=C\C/C=C\C/C=C\C/C=C\CCCC(=O)NCCO` [Eicosapentaenoyl ethanolamide], with 65.6 µM; and `CCCCC/C=C\C/C=C\CCCCCCCC(=O)NCCO` [Linoleoyl ethanolamide], with 8.11 µM.
`CCCCCCCC/C=C\CCCCCCCC(N)=O` [Oleamide] returned an EC50 of 42.9 µM.
The result for `CCCCCCCC/C=C\CCCCCCCC(=O)NCCc1ccc(O)c(O)c1` [Oleoyl dopamine] reads 54.8 µM; that for `CCCCCCCC/C=C\CCCCCCCC(=O)NCCO` [Oleoyl ethanolamide], 7.65 µM.
On to `CC(C)(C)OC(=O)N1CCC(OCc2nc(-c3ccncc3)no2)CC1` [PSN632408], for which it took 7.61 µM to reach a half-maximal effect (EC50).
The result for `CCCCCCCCCCCCCCCC(=O)NCCO` [Palmitoyl ethanolamide] reads 10.1 µM.
